# Laboratory results reported in ChEMBL document CHEMBL1142063, “Synthesis of omeprazole analogues and evaluation of these as potential inhibitors of the multidrug efflux pump NorA of Staphylococcus aureus” (2007).
# How the values were obtained:
# Staphylococcus aureus [1] = experiment: Increase in 5 ug sparfloxacin antibacterial activity against Staphylococcus aureus SA1199B mutant overexpressing NorA at 128 ug/ml by disk diffusion method; assay type: functional
# Summary of the method: (§1)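 Agar diffusion on Mueller-Hinton agar (adjusted to 20 μg/ml Ca²⁺ and 10 μg/ml Mg²⁺), used plain or with the efflux inhibitor incorporated at the stated concentration. Disks were 5 μg for the fluoroquinolones and 30 μg for chloramphenicol. Plates were incubated overnight at 37°C, and inhibition zone diameters were measured. Values are means of at least three independent experiments.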
# Staphylococcus aureus [2] = experiment: Increase in 5 ug moxifloxacin antibacterial activity against Staphylococcus aureus SA1199B mutant overexpressing NorA at 128 ug/ml by disk diffusion method; assay type: functional; summary of the method: as §1
# Staphylococcus aureus [3] = experiment: Increase in 30 ug chloramphenicol antibacterial activity against Staphylococcus aureus SA1199B mutant overexpressing NorA at 128 ug/ml by disk diffusion method; assay type: functional; summary of the method: as §1
# Staphylococcus aureus [4] = experiment: Antibacterial activity against Staphylococcus aureus; assay type: functional
# Summary of the method: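 Tube broth dilution MIC against SA-1199 and NorA-overproducing SA-1199B in Mueller-Hinton broth with 20 μg/ml Ca²⁺ and 10 μg/ml Mg²⁺. Inoculum was a 4–5 h 37°C culture diluted 1/10 (≈10⁶ CFU/ml). Compound range was 512 to 1 μg/ml, dissolved in DMSO (final ≤4%).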
# Staphylococcus aureus [5] = experiment: Increase in 2 ug/ml Norfloxacin antibacterial activity against wild type Staphylococcus aureus SA1199 at 128 ug/ml by checker board method; assay type: functional
# Staphylococcus aureus [6] = experiment: Increase in 64 ug/ml Norfloxacin antibacterial activity against Staphylococcus aureus SA1199B mutant overexpressing NorA at 128 ug/ml by checker board method; assay type: functional
# Staphylococcus aureus [7] = experiment: Increase in 5 ug Norfloxacin antibacterial activity against Staphylococcus aureus SA1199B mutant overexpressing NorA at 128 ug/ml by disk diffusion method; assay type: functional; summary of the method: as §1
# Staphylococcus aureus [8] = experiment: Increase in 5 ug ciprofloxacin antibacterial activity against Staphylococcus aureus SA1199B mutant overexpressing NorA at 128 ug/ml by disk diffusion method; assay type: functional; summary of the method: as §1
# Staphylococcus aureus [9] = experiment: Increase in 5 ug ofloxacin antibacterial activity against Staphylococcus aureus SA1199B mutant overexpressing NorA at 128 ug/ml by disk diffusion method; assay type: functional; summary of the method: as §1
# Staphylococcus aureus [10] = experiment: Increase in 5 ug levofloxacin antibacterial activity against Staphylococcus aureus SA1199B mutant overexpressing NorA at 128 ug/ml by disk diffusion method; assay type: functional; summary of the method: as §1
# Staphylococcus aureus [11] = experiment: Increase in 16 ug/ml Norfloxacin accumulation in wild type Staphylococcus aureus SA1199 at 128 ug/ml after 20 mins; assay type: functional
# Summary of the method: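 Mid-exponential SA-1199 cells were washed and resuspended in 50 mM sodium phosphate, pH 7.0. They were exposed at time zero to norfloxacin at one-quarter MIC, alone or with EPI at 128 μg/ml. At 5–20 min, cells were spun through silicone-paraffin oil into orthophosphoric acid. Lysate norfloxacin was measured by C18 HPLC with fluorescence detection (ex 240, em 280 nm) and normalized to BCA protein (ng/mg). Triplicate experiments, mean reported.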
# Staphylococcus aureus [12] = experiment: Increase in 16 ug/ml Norfloxacin accumulation in Staphylococcus aureus SA1199B mutant overexpressing NorA measured per mg of cell protein at 128 ug/ml after 5 mins; assay type: functional, organism-based
# Summary of the method: (§2)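 SA-1199B was grown to mid-exponential phase in MH broth (4–5 h, 37°C, shaken), then washed and resuspended in 50 mM sodium phosphate, pH 7.0. Cells got norfloxacin at one-quarter MIC, alone or with inhibitor at 128 μg/ml. At 5–20 min, cells were spun through silicone-paraffin oil into orthophosphoric acid. Norfloxacin was measured by HPLC fluorescence (ex 240/[…]) as ng/mg BCA protein. Means of triplicate experiments.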
# Staphylococcus aureus [13] = experiment: Increase in 16 ug/ml Norfloxacin accumulation in Staphylococcus aureus SA1199B mutant overexpressing NorA measured per milligram of cell protein at 128 ug/ml after 20 mins; assay type: functional, organism-based; summary of the method: as §2
# Staphylococcus aureus [14] = experiment: Increase in 16 ug/ml Norfloxacin accumulation in Staphylococcus aureus SA1199B mutant overexpressing NorA at 128 ug/ml after 20 mins; assay type: functional; summary of the method: as §2
# Staphylococcus aureus [15] = experiment: Antibacterial activity against Staphylococcus aureus SA1199B overexpressing NorA at 5 ug by disk diffusion method; assay type: functional; details: read-out: IZ; summary of the method: as §1
Structure (SMILES),inhibition zone (IZ) (Staphylococcus aureus [1]) [mm],inhibition zone (IZ) (Staphylococcus aureus [2]) [mm],inhibition zone (IZ) (Staphylococcus aureus [3]) [mm],MIC (Staphylococcus aureus [4]) [µg/mL],MIC (Staphylococcus aureus [5]) [µg/mL],MIC (Staphylococcus aureus [6]) [µg/mL],inhibition zone (IZ) (Staphylococcus aureus [7]) [mm],inhibition zone (IZ) (Staphylococcus aureus [8]) [mm],inhibition zone (IZ) (Staphylococcus aureus [9]) [mm],inhibition zone (IZ) (Staphylococcus aureus [10]) [mm],Activity (Staphylococcus aureus [11]) [%],Drug uptake (Staphylococcus aureus [12]) [ng/mg],Drug uptake (Staphylococcus aureus [13]) [ng/mg],Activity (Staphylococcus aureus [14]) [%],zone of inhibition at 5 µg/disc (Staphylococcus aureus [15]) [mm]
COc1ccc2c(c1)nc([S+]([O-])Cc1nc3ccccc3n3cccc13)c1cccn12 (centres undefined),27,27,25,> 512,2,32,6,17,19,22,,,,,
COc1ccc2[nH]c([S+]([O-])Cc3nc4cc(OC)ccc4n4cccc34)nc2c1 (centres undefined),29,28,27,> 512,1,8,16,24,25,24,10,270,400,40,
COc1ccc2[nH]c([S+]([O-])Cc3nc4ccc(Cl)cc4n4cccc34)nc2c1 (centres undefined),27,27,25,> 512,1,16,10,19,21,23,10,270,400,40,
COc1c(N2C[C@@H]3CCCN[C@@H]3C2)c(F)cc2c(=O)c(C(=O)O)cn(C3CC3)c12 [MOXIFLOXACIN],,,,,,,,,,,,,,,27
O=C(O)c1cn(C2CC2)c2cc(N3CCNCC3)c(F)cc2c1=O [CIPROFLOXACIN],,,,,,,,,,,,,,,13
CCn1cc(C(=O)O)c(=O)c2cc(F)c(N3CCNCC3)cc21 [NORFLOXACIN],,,,,,,,,,,,,,,27
COc1ccc2c(c1)nc(C[S+]([O-])c1nc3ccccc3[nH]1)c1cccn12 (centres undefined),28,28,26,> 512,1,8,13,22,25,24,10,270,400,40,
CC1COc2c(N3CCN(C)CC3)c(F)cc3c(=O)c(C(=O)O)cn1c23 (centres undefined) [OFLOXACIN],,,,,,,,,,,,,,,27
Cn1ccnc1[S+]([O-])Cc1nc2ccccc2n2cccc12 (centres undefined),27,27,25,> 512,2,32,6,14,19,22,,,,,
COc1ccc2[nH]c([S+]([O-])Cc3nc4ccccc4n4cccc34)nc2c1 (centres undefined),27,28,26,> 512,1,8,15,24,25,24,10,270,400,40,
[O-][S+](Cc1nc2ccccc2n2cccc12)c1nc2ccccc2[nH]1 (centres undefined),28,28,25,> 512,1,16,10,19,23,24,10,270,400,40,
[O-][S+](Cc1nc2ccccc2n2cccc12)c1ncc[nH]1 (centres undefined),27,27,25,> 512,2,32,6,15,19,22,,,,,
Cn1c([S+]([O-])Cc2nc3ccccc3n3cccc23)nc2ccccc21 (centres undefined),27,27,25,> 512,2,32,6,15,20,23,,,,,
[O-][S+](Cc1nc2ccccc2n2cccc12)c1ccccn1 (centres undefined),27,27,25,> 512,2,32,6,17,20,22,,,,,
